A short description of series [1]: Induction in caspase-mediated apoptosis in human NB4-DR1 cells assessed as necrotic cells at 50 uM incubated for 24 hrs by Annexin V-FITC/propidium iodide staining based flow cytometry analysis (reference value: 0.19%). The series is classed as functional. (In general: In flow cytometry, cells or beads pass a laser one at a time.)
A short description of series [2]: Cytotoxicity against human L02 assessed as cell viability at 100 uM incubated for 24 hrs by CCK-8 assay relative to control. Format: cell-based. The settings on record: L02 cells, read-out: Activity. In a few lines:
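HUVEC and LO2 normal cells were cultured in RPMI-1640 or DMEM with 10% FBS at 37 °C, 5% CO2, and seeded at 3 × 10^4 cells/well. They were exposed for 24 h to graded concentrations. CCK-8 incubation was 3 h at 37 °C, with A450 read and viability expressed versus untreated control. Three independent experiments, mean ± SEM.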
(Tetrazolium dyes change colour on reduction, which living cells bring about.)

Series [3] concerns the target Glycogen synthase kinase-3 beta (Homo sapiens, UniProt P49841). Nature of the series: Inhibition of recombinant human GSK-3beta using GS-2 peptide as substrate incubated for 30 mins in presence of ATP by kinase-glo luminescence assay. (In general: In Kinase-Glo more light means more ATP remaining.)
Series [4] in a line: Induction in caspase-mediated apoptosis in human NB4-DR1 cells assessed as viable cells at 25 uM incubated for 24 hrs by Annexin V-FITC/propidium iodide staining based flow cytometry analysis (reference value: 96.9%). As to conditions: read-out: Activity. Format: functional.
A short description of series [5]: Induction in caspase-mediated apoptosis in human NB4-DR1 cells assessed as early apoptotic cells at 12.5 uM incubated for 24 hrs by Annexin V-FITC/propidium iodide staining based flow cytometry analysis (reference value: 1.43%). The series is classed as functional.
Series [6] relates to Raji. Nature of the series: Cytotoxicity against human Raji cells assessed as reduction in cell viability measured after 24 hrs by CCK-8 assay. The series is classed as functional, cell-based. In a few lines: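 Cells were grown in RPMI-1640 or high-glucose DMEM with 10% FBS at 37 °C, 5% CO2, and seeded at 3 × 10^4 cells/well. Exposure was 24 h across serial concentrations (0−1000 μM in the screen). […] Three independent experiments, mean ± SEM.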

Series [7] can be described thus: Induction in caspase-mediated apoptosis in human NB-4 cells assessed as late apoptotic cells at 12.5 uM incubated for 24 hrs in presence of Z-VAD-FMK by Annexin V-FITC/propidium iodide staining based flow cytometry analysis (reference value: 1.15%). Format: functional.
Series [8] in a line: Induction in caspase-mediated apoptosis in human NB4-DR1 cells assessed as late apoptotic cells at 100 uM incubated for 24 hrs by Annexin V-FITC/propidium iodide staining based flow cytometry analysis (reference value: 1.47%). Format: functional.
The nature of series [9]: Induction in caspase-mediated apoptosis in human NB4-DR1 cells assessed as necrotic cells at 25 uM incubated for 24 hrs by Annexin V-FITC/propidium iodide staining based flow cytometry analysis (reference value: 0.19%). Format: functional.
Series [10] has as its system NB-4. The experiment in a line: Antitumor activity against human NB-4 cells xenografted in BALB/c nude mouse assessed as tumor growth inhibition at 15 mg/kg/day, ip administered for 2 weeks relative to control. Format: functional. The settings on record: NB-4, ip, 336 h, read-out: TGI. In a few lines: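 Female Balb/c nude mice, 4 weeks old, received 2 × 10^6 NB4 cells s.c. in the right flank. Once tumours reached about 0.5 cm diameter, mice were randomised to corn-oil vehicle or drug in corn oil (n = 5). Dosing was 15 mg/kg/d i.p. once daily for 2 weeks. Caliper volume (length × width²)/2 was taken every other day, and tumours were excised and weighed at the end.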

Series [11] can be described thus: Induction in caspase-mediated apoptosis in human NB4-DR1 cells assessed as early apoptosis cells at 12.5 uM incubated for 24 hrs in presence of Z-VAD-FMK by Annexin V-FITC/propidium iodide staining based flow cytometry analysis (reference value: 0.875%). The series is classed as functional.

pIC50: −log10 of the molar value.

Chain of Glycogen synthase kinase-3 beta (P49841 whole entry): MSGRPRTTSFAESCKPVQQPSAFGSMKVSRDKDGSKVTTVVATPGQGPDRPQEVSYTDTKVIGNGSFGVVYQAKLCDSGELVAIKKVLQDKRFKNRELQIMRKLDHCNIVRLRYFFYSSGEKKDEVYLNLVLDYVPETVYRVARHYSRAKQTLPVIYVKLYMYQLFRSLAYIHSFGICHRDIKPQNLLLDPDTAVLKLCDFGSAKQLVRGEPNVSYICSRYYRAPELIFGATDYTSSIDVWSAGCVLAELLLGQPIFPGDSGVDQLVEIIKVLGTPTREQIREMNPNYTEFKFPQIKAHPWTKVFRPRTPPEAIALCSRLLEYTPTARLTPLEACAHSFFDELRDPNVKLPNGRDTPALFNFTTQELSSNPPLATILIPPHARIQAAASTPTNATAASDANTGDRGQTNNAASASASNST

With `C=CC(=O)N1C(=O)CC(c2ccc(F)cc2)Sc2ccccc21` (stereo unspecified), the Activity in [1] came to 2.29%; in series [5], 1.77%; in series [7] it was 7.39%; in [8], 46.8%; in series [9], 1.32%; in series [11] it was 0.773%. For the same compound, the viability at 24 h, 100 µM in [2] is greater than 70%. The results for the pIC50 in series [3] and in [6] were 5.18 and 4.55, respectively. For the same compound, the viability at 25 µM in series [4] was found to be 81.8%. Further, the inhibition in vivo at 15 mg/kg/day in series [10] is 76%.

The record behind these values is ChEMBL document CHEMBL5036319, “Discovery of Novel Benzothiazepinones as Irreversible Covalent Glycogen Synthase Kinase 3β Inhibitors for the Treatment of Acute Promyelocytic Leukemia” (J Med Chem, 2021).
